The values that follow come from ChEMBL document CHEMBL2062362, “Bioactive 3,4-seco-Triterpenoids from the Fruits of Acanthopanax sessiliflorus” (J Nat Prod, 2012).

One data set has as its system SK-OV-3. Put plainly: Cytotoxicity against human SKOV3 cells by MTT assay. The format is functional, cell-based. A general note: Tetrazolium assays rely on reduction of a dye to a coloured formazan, in cell work by metabolically active cells.
The test system of the next data set is SK-MEL-5. Put plainly: Cytotoxicity against human SK-MEL-5 cells by MTT assay. The format is functional, cell-based.
For a further data set, the system named is MCF7. Briefly: Cytotoxicity against human MCF7 cells by MTT assay. In kind it is functional, cell-based.
Another data set relates to HCT-116. Briefly: Cytotoxicity against human HCT116 cells by MTT assay. In kind it is functional, cell-based.
A further data set deals with RAW264.7. Put plainly: Antiinflammatory activity in mouse RAW264.7 cells assessed as inhibition of LPS-stimulated NO production pretreated for 30 mins before LPS challenge measured after 24 hrs by Griess reagent. In general terms: Nitrite, measured by Griess reagent, commonly stands in for NO production.
The subject of a further data set is HeLa. Put plainly: Cytotoxicity against human HeLa cells by MTT assay. The format is functional, cell-based.
For the next data set, the system named is SK-BR-3. Briefly: Cytotoxicity against human SKBR3 cells by MTT assay. The format is functional, cell-based.
The subject of the next data set is HepG2. Put plainly: Cytotoxicity against human HepG2 cells by MTT assay. The format is functional, cell-based.
Data set [1] can be described thus: Cytotoxicity against mouse RAW264.7 cells assessed as cell viability after 24 hrs by MTT assay. On the set-up: concentration or dose not given beside the values. The settings on record: read-out: Activity. In kind it is cell-based. The method, boiled down: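 The same LPS-stimulated RAW 264.7 cultures (1 × 10⁴ cells/well) were pretreated with samples for 30 min, then given LPS at 1 μg/mL for 24 h. Viability was assessed by MTT reduction and expressed as a percentage of the LPS-only group. Data are means ± SD of three independent experiments.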

SMILES strings stand for the structures. pIC50: −log10 of the molar value.

`C=C(C)[C@@H]1CC[C@]2(C(=O)O[C@@H]3O[C@H](CO)[C@@H](O)[C@H](O)[C@H]3O)CC[C@]3(C)[C@H](CC[C@@H]4[C@@](C)(CCC(=O)O)[C@H](C(=C)C)CC[C@]43C)[C@@H]12` [ACANTHOSESSILIOSIDE A]: the negative logarithm of the IC50 (pIC50) (as a rule, −log10 of the IC50, conventionally taken in molar units) is under 5.00 in the data set on SK-OV-3; under 5.00 in the data set on SK-MEL-5; under 5.00 in the data set with MCF7; under 5.00 in the data set on HCT-116; 4.74 in the data set with RAW264.7; under 5.00 in the data set with HeLa. Also, the negative logarithm of the IC50 (pIC50) in the data set on SK-BR-3 and in the data set with HepG2 was under 5.00 throughout. Besides, in data set [1], the viability at 24 h amounted to 93.5%.

Regarding `C=C(C)[C@@H]1CC[C@]2(C(=O)O[C@@H]3O[C@H](CO[C@@H]4O[C@H](CO)[C@@H](O)[C@H](O)[C@H]4O)[C@@H](O)[C@H](O)[C@H]3O)CC[C@]3(C)[C@H](C[C@H]4OC(=O)C[C@@H](O)[C@]5(C)[C@@H]4[C@@]3(C)CC[C@H]5C(=C)C)[C@@H]12`, the pIC50 with SK-OV-3 is under 5.00; in the data set with SK-MEL-5, under 5.00; in the data set on MCF7 it was under 5.00; with HCT-116 it was under 5.00; with RAW264.7 it was under 4.30; in the data set on HeLa, under 5.00. Besides, the pIC50 in the data set with SK-BR-3 and in the data set on HepG2 was under 5.00 each time.

As for `C=C(C)[C@@H]1C[C@H](O)[C@]2(C(=O)O)CC[C@]3(C)[C@H](C[C@H]4OC(=O)C[C@@H](O)[C@]5(C)[C@@H]4[C@@]3(C)CC[C@H]5C(=C)C)[C@@H]12`, the negative-log IC50 (pIC50) in the data set on SK-OV-3 is under 5.00; with SK-MEL-5 it was under 5.00; in the data set with MCF7, under 5.00; with HCT-116, under 5.00; in the data set on RAW264.7, under 4.30; in the data set with HeLa, under 5.00. Moreover, the negative logarithm of the IC50 (pIC50) in the data set with SK-BR-3 and in the data set on HepG2 was under 5.00 throughout.

Take `C=C(C)[C@@H]1C[C@H](O)[C@]2(C(=O)O[C@@H]3O[C@H](CO[C@@H]4O[C@H](CO)[C@@H](O[C@@H]5O[C@@H](C)[C@H](O)[C@@H](O)[C@H]5O)[C@H](O)[C@H]4O)[C@@H](O)[C@H](O)[C@H]3O)CC[C@]3(C)[C@H](C[C@H]4OC(=O)C[C@@H](O)[C@]5(C)[C@@H]4[C@@]3(C)CC[C@H]5C(=C)C)[C@@H]12`: the pIC50 in the data set on SK-OV-3 is under 5.00; in the data set with SK-MEL-5, under 5.00; with MCF7 it was under 5.00; in the data set on HCT-116, under 5.00; in the data set with RAW264.7, under 4.30; in the data set with HeLa it was under 5.00. The negative-log IC50 (pIC50) with SK-BR-3 and in the data set on HepG2 was under 5.00 throughout.

Consider `C=C(C)[C@@H]1C[C@H](O)[C@]2(C(=O)O)CC[C@]3(C)[C@H](C[C@@H](O)[C@@H]4[C@@]5(C)[C@@H](CC(=O)O)OC(C)(C)[C@@H]5CC[C@]43C)[C@@H]12`, for which the pIC50 in the data set with SK-OV-3 was under 5.00; in the data set on SK-MEL-5, under 5.00; in the data set with MCF7 it was under 5.00; in the data set on HCT-116 it was under 5.00; in the data set on RAW264.7, under 4.30; in the data set on HeLa, under 5.00. The pIC50 with SK-BR-3 and with HepG2 was under 5.00 throughout.

As for `C=C(C)[C@@H]1CC[C@]2(C(=O)O)CC[C@]3(C)[C@H](C[C@@H](O)[C@@H]4[C@@]5(C)[C@@H](CC(=O)OC)OC(C)(C)[C@@H]5CC[C@]43C)[C@@H]12` [ACANTHOSESSILIGENIN II], the negative logarithm of the IC50 (pIC50) with SK-OV-3 is under 5.00; in the data set on SK-MEL-5, under 5.00; in the data set on MCF7, under 5.00; with HCT-116, under 5.00; with RAW264.7, 4.33; in the data set on HeLa, under 5.00. The negative logarithm of the IC50 (pIC50) with SK-BR-3 and in the data set on HepG2 was under 5.00 throughout. Further, the viability at 24 h in data set [1] was 91.1%.

In the case of `C=C(C)[C@@H]1CC[C@]2(C(=O)O[C@@H]3O[C@H](CO)[C@@H](O)[C@H](O)[C@H]3O)CC[C@]3(C)[C@H](C[C@@H](O)[C@@H]4[C@@]5(C)[C@@H](CC(=O)OC)OC(C)(C)[C@@H]5CC[C@]43C)[C@@H]12` [ACANTHOSESSILIOSIDE B], the pIC50 in the data set on SK-OV-3 is under 5.00; with SK-MEL-5 it was under 5.00; in the data set with MCF7 it was under 5.00; in the data set on HCT-116, under 5.00; with RAW264.7 it was 4.69; with HeLa, under 5.00. The pIC50 in the data set on SK-BR-3 and in the data set on HepG2 was under 5.00 in each case. Further, the viability at 24 h in data set [1] stood at 93%.

On to `C=C(C)[C@@H]1CC[C@]2(C(=O)O[C@@H]3O[C@H](CO[C@@H]4O[C@H](CO)[C@@H](O[C@@H]5O[C@@H](C)[C@H](O)[C@@H](O)[C@H]5O)[C@H](O)[C@H]4O)[C@@H](O)[C@H](O)[C@H]3O)CC[C@]3(C)[C@H](C[C@H]4OC(=O)C[C@@H](O)[C@]5(C)[C@@H]4[C@@]3(C)CC[C@H]5C(=C)C)[C@@H]12` [CHIISANOSIDE], for which the pIC50 is over 5.00 with SK-OV-3; over 5.00 in the data set on SK-MEL-5; over 5.00 with MCF7; over 5.00 in the data set with HCT-116; under 4.30 in the data set on RAW264.7; under 5.00 with HeLa. Further, the values for the pIC50 in the data set on SK-BR-3 and in the data set on HepG2 were over 5.00 and under 5.00, respectively.

`CC(=O)O[C@H]1C(=O)[C@@]2(C)[C@H]([C@H](OC(=O)c3ccccc3)[C@]3(O)C[C@H](OC(=O)[C@H](O)[C@@H](NC(=O)c4ccccc4)c4ccccc4)C(C)=C1C3(C)C)[C@]1(OC(C)=O)CO[C@@H]1C[C@@H]2O` [PACLITAXEL]: the negative logarithm of the IC50 (pIC50) in the data set on SK-OV-3 was 6.40; with SK-MEL-5 it was 6.82; in the data set on MCF7 it was 6.05; with HCT-116, 7.30; in the data set with SK-BR-3 it was 6.96.

In the case of `C=C(C)[C@@H]1C[C@H](O)[C@]2(C(=O)O)CC[C@]3(C)[C@H](CC[C@@H]4[C@@](C)(CCC(=O)OC)[C@H](C(=C)C)CC[C@]43C)[C@@H]12` [ACANTHOSESSILIGENIN I], the negative-log IC50 (pIC50) in the data set with SK-OV-3 was under 5.00; in the data set with SK-MEL-5 it was under 5.00; in the data set with MCF7, under 5.00; with HCT-116 it was under 5.00; in the data set on RAW264.7, 4.95; in the data set with HeLa, under 5.00. For the same compound, the pIC50 in the data set with SK-BR-3 and in the data set on HepG2 was under 5.00 each time. For the same compound, the viability at 24 h in data set [1] came out at 88.8%.

Regarding `C=C(C)[C@@H]1C[C@H](O)[C@]2(C(=O)O[C@@H]3O[C@H](CO)[C@@H](O)[C@H](O)[C@H]3O)CC[C@]3(C)[C@H](CC[C@@H]4[C@@]5(C)[C@@H](CC(=O)O)OC(C)(C)[C@@H]5CC[C@]43C)[C@@H]12` [ACANTHOSESSILIOSIDE E], the pIC50 in the data set with SK-OV-3 was under 5.00; in the data set with SK-MEL-5, under 5.00; with MCF7 it was under 5.00; in the data set on HCT-116, under 5.00; with RAW264.7, under 4.30; in the data set on HeLa, under 5.00. Further, the negative logarithm of the IC50 (pIC50) in the data set with SK-BR-3 and in the data set on HepG2 was under 5.00 in each case.

Turning to `C=C(C)[C@@H]1C[C@H](O)[C@]2(C(=O)O[C@@H]3O[C@H](CO)[C@@H](O)[C@H](O)[C@H]3O)CC[C@]3(C)[C@H](C[C@H]4OC(=O)C[C@@H](O)[C@]5(C)[C@@H]4[C@@]3(C)CC[C@H]5C(=C)C)[C@@H]12` [ACANTHOSESSILIOSIDE F], the pIC50 with SK-OV-3 is under 5.00; with SK-MEL-5 it was under 5.00; in the data set with MCF7 it was under 5.00; in the data set on HCT-116, under 5.00; in the data set with RAW264.7, under 4.30; with HeLa, under 5.00. Further, the pIC50 with SK-BR-3 and in the data set with HepG2 was under 5.00 in each case.

Consider `C=C(C)[C@@H]1C[C@H](O)[C@]2(C(=O)O[C@@H]3O[C@H](CO)[C@@H](O)[C@H](O)[C@H]3O)CC[C@]3(C)[C@H](C[C@@H](O)[C@@H]4[C@@]5(C)[C@@H](CC(=O)OC)OC(C)(C)[C@@H]5CC[C@]43C)[C@@H]12` [ACANTHOSESSILIOSIDE C], for which the negative logarithm of the IC50 (pIC50) was under 5.00 with SK-OV-3; under 5.00 with SK-MEL-5; under 5.00 in the data set with MCF7; under 5.00 in the data set on HCT-116; under 4.30 in the data set with RAW264.7; under 5.00 with HeLa. Moreover, the pIC50 with SK-BR-3 and in the data set with HepG2 was under 5.00 in each case.

In the case of `C=C(C)[C@@H]1CC[C@]2(C(=O)O)CC[C@]3(C)[C@H](CC[C@@H]4[C@@]5(C)[C@@H](CC(=O)O[C@@H]6O[C@H](CO)[C@@H](O)[C@H](O)[C@H]6O)OC(C)(C)[C@@H]5CC[C@]43C)[C@@H]12` [ACANTHOSESSILIOSIDE D], the negative logarithm of the IC50 (pIC50) with SK-OV-3 is under 5.00; in the data set with SK-MEL-5, under 5.00; in the data set on MCF7, under 5.00; with HCT-116 it was under 5.00; in the data set on RAW264.7, 4.92; in the data set with HeLa it was under 5.00. Also, the negative logarithm of the IC50 (pIC50) with SK-BR-3 and in the data set with HepG2 was under 5.00 each time. The viability at 24 h in data set [1] is 95.2%.

`N=C(N)NN` [PIMAGEDINE]: the negative-log IC50 (pIC50) with RAW264.7 was 5.19. In addition, the viability at 24 h in [1] amounted to 84.6%.
